Assay results from publication PMC6489498 (Inorganic chemistry, 2017).
Read-outs that look alike come from different tables or passages of the source.

What was measured:
ZnCA = details: with ZnCA; ref 7 (Martin, et al); cited from earlier work
CoCA = format: physicochemical, bovine; details: calculated from first addition (3.75 μM MBP) to 38 μM CoCA; thione coordinated
Outline: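 UV-vis titration of 38 μM CoCA with MBP in 50 mM phosphate, pH 7.5. ΔA of protonated and deprotonated bands converted to concentrations using the εOH–εO− difference, then to mole fractions vs MBP added. Effective pKa calculated from the first addition (3.75 μM), […]. Shift expressed relative to the free-MBP hydroxyl pKa.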

[1] = MBP hydroxyl pKa from pH-dependent optical spectra; format: physicochemical
[2] = solution of the free MBP, pH varied (UV-vis optical spectra)

SMILES: Cc1occc(=S)c1O [TM, 3-hydroxy-2-methyl-4H-pyran-4-thione]
- Ki (ZnCA): 1400 µM
- effective pKa (CoCA): 8.3
- pKa [1]: 9
- pKa [1, 2]: ~9

SMILES: Oc1coccc1=S [TPMA, 3-hydroxy-4H-pyran-4-thione]
- Ki (ZnCA): 1100 µM
- effective pKa (CoCA): 8.4
- pKa [1]: 9.5
- pKa [1, 2]: ~9.5

SMILES: Cc1cc(=S)c(O)co1 [ATM, 5-hydroxy-2-methyl-4H-pyran-4-thione]
- Ki (ZnCA): 650 µM
- effective pKa (CoCA): 7.6
- pKa [1]: 8.3
- deprotonated form present at physiological pH ([1]; expected from pKa): ~ 15%
- pKa [1, 2]: ~8.3
